Assay results published in ChEMBL document CHEMBL2331492, “Synthesis and biological evaluation of new cytotoxic indazolo[4,3-gh]isoquinolinone derivatives” (Bioorg Med Chem Lett, 2013).
The source made the active and inactive calls. The calls are words filed in the database; no cut-off is given here.

Assays:
SK-OV-3 [1] = test: Antiproliferative activity against human SKOV3 cells after 48 hrs; type: functional, cell-based; conditions: SK-OV-3, 48 h
How it was run: (§1)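 Cells seeded in supplier-recommended growth medium at line-adapted densities (linear signal range), grown 24 h at 37 °C/5% CO2, then exposed to compound; highest concentration 3.16 μM. After 45 h, resazurin (0.2 mg/mL in DPBS) added for 3 h; fluorescence at 590 nm read at 48 h. % efficacy vs untreated cells and cell-free blanks; EC50 by nonlinear regression from at least two independent assays.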

[2] = Antiproliferative activity against human RKOp27 cells after 48 hrs; type: functional, cell-based; conditions: RKOp27, 48 h; how it was run: as §1
SF-268 [3] = test: Antiproliferative activity against human SF268 cells after 48 hrs; type: functional, cell-based; conditions: SF-268, 48 h; how it was run: as §1
NCI-H460 [4] = test: Antiproliferative activity against human NCI-H460 cells after 48 hrs; type: functional, cell-based; conditions: NCI-H460, 48 h; how it was run: as §1
DNA = test: Binding affinity to calf thymus DNA up to 5 mM; type: nucleic-acid assay; conditions: Bos taurus
How it was run: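 UV-vis absorbance shift assay. Stocks of up to 5 mM were made in 5% DMSO or methanol. They were diluted in pH 7 phosphate buffer (5 mM NaH2PO4, 5 mM Na2HPO4, 70 mM NaCl) to give a maximum absorbance of about 1–2. Spectra were taken from 230–600 nm with and without 2 mg/ml calf thymus DNA, and peak shifts were compared.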

[5] = Antiproliferative activity against human KB/HeLa cells after 48 hrs; type: functional, cell-based; how it was run: as §1
[6] = Antiproliferative activity against human RKOp27IND cells after 48 hrs; type: functional, cell-based; how it was run: as §1
[7] = Cell cycle arrest in human KB/HeLa cells assessed as accumulation at S phase at < 7 uM after 24 hrs by flow cytometry analysis; type: functional, cell-based
How it was run: (§2)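 Exponentially dividing KB/HeLa cells (ATCC CCL17) were exposed at 37 °C to a range of compound concentrations and compared with untreated controls. Cells were prepared with the CycleTEST PLUS kit. DNA content was measured by flow cytometry (FACSCalibur), and phase distribution was derived with cell cycle analysis software.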

SF-268 [8] = test: Antiproliferative activity against human SF268 cells at 3.16 uM after 48 hrs; type: functional; conditions: SF-268, 48 h
How it was run: (§3)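 Cells were seeded in the supplier-recommended medium and grown 24 h at 37 °C/5% CO2 before compound addition. Resazurin (0.2 mg/mL in DPBS) was added after 45 h, and fluorescence at 590 nm was read at 48 h total. % inhibition at the highest concentration (3.16 μM) was scored against untreated cells and cell-free blanks on each plate. Data came from at least two independent assays.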

SK-OV-3 [9] = test: Antiproliferative activity against human SKOV3 cells at 3.16 uM after 48 hrs; type: functional; conditions: SK-OV-3, 48 h; how it was run: as §3
[10] = Antiproliferative activity against human RKOp27IND cells at 3.16 uM after 48 hrs; type: functional; how it was run: as §3
NCI-H460 [11] = test: Antiproliferative activity against human NCI-H460 cells at 3.16 uM after 48 hrs; type: functional; conditions: NCI-H460, 48 h; how it was run: as §3
[12] = Antiproliferative activity against human RKOp27 cells at 3.16 uM after 48 hrs; type: functional; conditions: RKOp27, 48 h; how it was run: as §3
[13] = Antiproliferative activity against human KB/HeLa cells at 3.16 uM after 48 hrs; type: functional; how it was run: as §3
[14] = Cell cycle arrest in human KB/HeLa cells assessed as accumulation at S phase at < 4 uM after 24 hrs by flow cytometry analysis; type: functional, cell-based; how it was run: as §2
[15] = Cell cycle arrest in human KB/HeLa cells assessed as accumulation at S phase at < 6 uM after 24 hrs by flow cytometry analysis; type: functional, cell-based; how it was run: as §2
[16] = Cell cycle arrest in human KB/HeLa cells assessed as accumulation at S phase up to 11 uM after 24 hrs by flow cytometry analysis; type: functional, cell-based; how it was run: as §2

| Structure (SMILES) | EC50 (SK-OV-3 [1]) | EC50 (NCI-H460 [4]) | EC50 [2] | EC50 (SF-268 [3]) | Activity (DNA) | EC50 [5] | EC50 [6] | other results |
| --- | --- | --- | --- | --- | --- | --- | --- | --- |
| CN(C)CCn1nc2c3c(c(NCCCCN4CC4)ccc31)C(=O)c1ccncc1-2 | 0.53 µM | 0.07 µM | 1 µM | 0.42 µM | Active | 0.08 µM | 1.02 µM | – |
| CN(C)CCn1nc2c3c(c(NCCc4cccs4)ccc31)C(=O)c1ccncc1-2 | 3.22 µM | 1.47 µM | 3.12 µM | – | – | – | 4.84 µM | – |
| O=C1c2c(O)ccc(O)c2C(=O)c2c(NCCNCCO)ccc(NCCNCCO)c21 [MITOXANTRONE] | 0.12 µM | 0.12 µM | 0.09 µM | 0.32 µM | Active | 0.36 µM | 0.76 µM | – |
| CN(C)CCn1nc2c3c(c(NCC/C=C/CCN4CC4)ccc31)C(=O)c1ccncc1-2 | 3.22 µM | 0.69 µM | 0.72 µM | 2.99 µM | – | 1.22 µM | 2.78 µM | Activity [7]: Active |
| CN(C)CCn1nc2c3c(c(NCCc4c[nH]cn4)ccc31)C(=O)c1ccncc1-2 | 1.65 µM | 3.02 µM | 1.33 µM | – | – | – | 4.81 µM | – |
| CN(C)CCn1nc2c3c(c(NCCCCCCc4ccc(N(CCCl)CCCl)cc4)ccc31)C(=O)c1ccncc1-2 | – | – | – | – | – | – | – | inhibition at 3.16 µM (SF-268 [8]): < 30%; inhibition at 3.16 µM (SK-OV-3 [9]): < 30%; inhibition at 3.16 µM (NCI-H460 [11]): < 30%; inhibition at 3.16 µM [12]: < 30%; inhibition at 3.16 µM [13]: < 30%; inhibition at 3.16 µM [10]: < 30% |
| CN(C)CCn1nc2c3c(c(NCCCCCCN4CC4)ccc31)C(=O)c1ccncc1-2 | 0.77 µM | 0.2 µM | 0.13 µM | 0.76 µM | Active | 0.34 µM | 1.28 µM | Activity [14]: Active |
| CN(C)CCn1nc2c3c(c(NCCC4CCCN4C)ccc31)C(=O)c1ccncc1-2 (stereo unspecified) | 0.36 µM | 0.16 µM | 0.37 µM | – | Active | – | 0.46 µM | – |
| c1ccc2nc3ccccc3cc2c1 | – | – | – | – | Active | – | – | – |
| CN(C)CCn1nc2c3c(c(NCCc4c[nH]c5ccccc45)ccc31)C(=O)c1ccncc1-2 | 1.52 µM | 1.32 µM | 1.33 µM | – | inactive | – | 1.51 µM | – |
| CN(C)CCn1nc2c3c(c(NCC/C=C\CCN4CC4)ccc31)C(=O)c1ccncc1-2 | 1.77 µM | 0.59 µM | 0.29 µM | 1.71 µM | – | 0.43 µM | 1.2 µM | Activity [15]: Active |
| CN(C)CCn1nc2c3c(c(NCCc4ccccn4)ccc31)C(=O)c1ccncc1-2 | 1.41 µM | 0.99 µM | 2.68 µM | – | – | – | 3.77 µM | – |
| CN(C)CCn1nc2c3c(c(NCCN4CC4)ccc31)C(=O)c1ccncc1-2 | 0.39 µM | 0.08 µM | 0.08 µM | 0.69 µM | – | 0.07 µM | 1.05 µM | – |
| CN(C)CCn1nc2c3c(c(NCCCCc4ccc(N(CCCl)CCCl)cc4)ccc31)C(=O)c1ccncc1-2 | – | 3.76 µM | 1.19 µM | 4.17 µM | – | 2.47 µM | 1.63 µM | inhibition at 3.16 µM (SK-OV-3 [9]): < 30% |
| CN(C)CCn1nc2c3c(c(N(C)C)ccc31)C(=O)c1ccncc1-2 | 2.08 µM | 0.77 µM | 2.63 µM | 1.34 µM | Active | 2.19 µM | 3.06 µM | – |
| CN(C)CCn1nc2c3c(c(NCCC#CCCN4CC4)ccc31)C(=O)c1ccncc1-2 | 0.31 µM | 0.06 µM | 0.07 µM | 0.24 µM | Active | 0.14 µM | 0.35 µM | Activity [16]: inactive |

More lines, main results first:

| EC50 (SK-OV-3 [1]) | EC50 (NCI-H460 [4]) | Structure (SMILES) | EC50 [2] | EC50 (SF-268 [3]) | Activity (DNA) | EC50 [5] | EC50 [6] | other results |
| --- | --- | --- | --- | --- | --- | --- | --- | --- |
| 1.36 µM | 0.68 µM | CSCCCNc1ccc2c3c(nn2CCN(C)C)-c2cnccc2C(=O)c13 | 2.94 µM | – | – | – | 4.76 µM | – |
| 0.73 µM | 0.411 µM | CN(C)CCn1nc2c3c(c(NCCC#CCCOS(C)(=O)=O)ccc31)C(=O)c1ccncc1-2 | 0.47 µM | 0.75 µM | – | 0.39 µM | 0.98 µM | – |
| 0.4 µM | 0.15 µM | CN(C)CCn1nc2c3c(c(NCCSCCO)ccc31)C(=O)c1ccncc1-2 | 0.55 µM | 0.66 µM | Active | 0.96 µM | 1.06 µM | – |
| 0.55 µM | 0.25 µM | CN(C)CCn1nc2c3c(c(NCCOS(C)(=O)=O)ccc31)C(=O)c1ccncc1-2 | 0.17 µM | 0.39 µM | – | 0.15 µM | 1.83 µM | – |
| – | 1.07 µM | CN(C)CCn1nc2c3c(c(NCCCCOS(C)(=O)=O)ccc31)C(=O)c1ccncc1-2 | 1.18 µM | – | – | 3.17 µM | – | inhibition at 3.16 µM (SF-268 [8]): < 30%; inhibition at 3.16 µM (SK-OV-3 [9]): < 30%; inhibition at 3.16 µM [10]: < 30% |
| 1.21 µM | 0.68 µM | CN(C)CCn1nc2c3c(c(NCCC#CCCO)ccc31)C(=O)c1ccncc1-2 | 1.63 µM | 3.45 µM | Active | 1.39 µM | 3.23 µM | – |
| 0.7 µM | 0.31 µM | CN(C)CCSCCNc1ccc2c3c(nn2CCN(C)C)-c2cnccc2C(=O)c13 | 0.92 µM | 2.37 µM | – | 0.75 µM | 1.79 µM | – |
| 3.61 µM | 0.82 µM | CN(C)CCn1nc2c3c(c(NCCCCCCOS(C)(=O)=O)ccc31)C(=O)c1ccncc1-2 | 0.51 µM | 1.37 µM | – | 1.67 µM | 1.93 µM | – |
| 5.38 µM | 2.18 µM | CN(C)CCn1nc2c3c(c(NCC/C=C\CCOS(C)(=O)=O)ccc31)C(=O)c1ccncc1-2 | 0.63 µM | 3.07 µM | – | 0.75 µM | 2.61 µM | – |
